Laboratory results: PubChem BioAssay
Active and inactive are the calls of the source. Unless noted, no stated cut-off is given here; in the data, active means inhibition above about 30%; inactive means the rest.

How the values were obtained:
[1] = reducers of endogenous Her2 protein level, primary screen, SKBR3 breast tumor cells, AlphaScreen, ATP viability (AID 461;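 active means Her2 level under about 52% in both replicate screens, with viability over 70% of control, limit read from the data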;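 on Her2 level: lower value means less Her2 protein in the cells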;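 on viability: percent of carrier control wells set as 100% viability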); conditions: 18-24 h, measured here: SKBR3 viability, ATP luminescence, at 10 µM
[2] = biological target: Receptor tyrosine-protein kinase erbB-2 (Homo sapiens) (UniProt P04626); assay: as above; conditions: 18-24 h, at 10 µM, stronger effect = lower value
Receptor tyrosine-protein kinase erbB-2 (Homo sapiens), sequence (P04626 whole entry, looked up): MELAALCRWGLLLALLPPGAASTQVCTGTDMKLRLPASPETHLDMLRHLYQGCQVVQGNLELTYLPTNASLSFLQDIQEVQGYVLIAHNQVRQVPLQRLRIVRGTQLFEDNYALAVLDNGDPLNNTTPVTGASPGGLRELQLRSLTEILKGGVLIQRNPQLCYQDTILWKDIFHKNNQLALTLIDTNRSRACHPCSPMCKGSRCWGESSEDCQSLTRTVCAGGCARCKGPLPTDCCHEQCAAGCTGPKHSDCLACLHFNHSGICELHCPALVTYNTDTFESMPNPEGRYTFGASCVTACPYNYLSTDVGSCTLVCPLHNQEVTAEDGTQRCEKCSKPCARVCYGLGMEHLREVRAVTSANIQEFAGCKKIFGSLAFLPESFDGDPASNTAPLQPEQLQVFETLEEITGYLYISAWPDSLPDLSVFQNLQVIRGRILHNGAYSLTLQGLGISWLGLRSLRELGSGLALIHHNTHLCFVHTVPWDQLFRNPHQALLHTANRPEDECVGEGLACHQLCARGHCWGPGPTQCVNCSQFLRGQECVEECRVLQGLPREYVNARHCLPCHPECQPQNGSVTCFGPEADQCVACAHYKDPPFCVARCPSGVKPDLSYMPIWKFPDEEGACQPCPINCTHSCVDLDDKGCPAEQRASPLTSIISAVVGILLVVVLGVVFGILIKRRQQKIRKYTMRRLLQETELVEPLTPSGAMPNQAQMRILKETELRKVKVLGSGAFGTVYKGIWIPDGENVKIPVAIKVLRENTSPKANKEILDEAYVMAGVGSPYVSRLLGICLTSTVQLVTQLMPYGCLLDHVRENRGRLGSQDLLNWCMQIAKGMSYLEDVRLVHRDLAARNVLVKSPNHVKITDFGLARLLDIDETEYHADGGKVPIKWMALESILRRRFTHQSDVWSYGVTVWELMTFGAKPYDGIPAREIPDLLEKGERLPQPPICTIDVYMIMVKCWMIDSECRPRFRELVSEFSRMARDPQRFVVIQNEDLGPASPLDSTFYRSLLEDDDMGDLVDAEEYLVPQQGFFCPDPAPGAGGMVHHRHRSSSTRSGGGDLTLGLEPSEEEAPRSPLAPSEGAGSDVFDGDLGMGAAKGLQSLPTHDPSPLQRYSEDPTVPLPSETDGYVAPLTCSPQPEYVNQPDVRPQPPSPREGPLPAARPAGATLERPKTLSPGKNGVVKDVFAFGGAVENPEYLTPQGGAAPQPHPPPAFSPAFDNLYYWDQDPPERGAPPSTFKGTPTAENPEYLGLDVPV

[3] = SK-BR-3 cell growth inhibitors, pilot screen, 24 h, human (AID 572;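 active means viability at or below 10% of carrier control in both of two separate runs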;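 further: compound exposure lasted between 18 and 24 h rather than exactly 24 h; 100% = carrier-treated control wells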); conditions: SK-BR-3 viability, CellTiter-Glo luminescence, at 10 µM, stronger effect = lower value
[4] = HUVEC growth inhibition – cell-based, human, primary screen (AID 575;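 active means viability at or below 30% in both replicate assays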;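 further: 100% = median of untreated cell wells with 0.1% DMSO on each plate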); conditions: HUVEC proliferation, CellTiter-Glo luminescence, 72 h; at 10 µM; stronger effect = lower value
Procedure, shortened: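 Assay system: Primary human umbilical vein endothelial cells | Quantity: 1250 cells per well | Medium: Supplemented EBM, 2% fetal bovine serum | Detection: CellTiter-Glo luminescence measuring cellular ATP | Read-out: % viability vs DMSO wells | Plate: Collagen-coated 384-well format | Times: 72 h exposure, 37 °C, 5% CO2, 30 min RT equilibration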

[5] = growth inhibitors of H69AR lung tumor, primary screen, human, duplicate replicates (AID 580;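 active means viability at or under a set limit in both replicates, limit being median viability minus 3 SD, cut at about 48% in these data, passing the limit was not always enough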;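 further: 100% = mean luminescence of untreated wells and 0% = no signal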); conditions: H69AR lung tumor cells viability, ATP luminescence, 72 h; at 10 µM; stronger effect = lower value
[6] = reversal of MRP1-mediated doxorubicin resistance, pilot screen, H69AR cells, doxorubicin co-treatment (AID 601;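 active means viability loss from added drug above about 55%, and viability with drug at most 40%, in both replicates, limit read from the data, passing the limit was not always enough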); conditions: CellTiter-Glo, 72 h, at 10 µM; for differential viability (reversal): stronger effect = higher value
[7] = 384-well plate pilot, post-Golgi transport modulator project, inhibition of yeast transport mutant growth (AID 636; in the data active means inhibition above about 31%); conditions: absorbance 615 nm, about 18 h, stronger effect = higher value
[8] = growth suppression of yeast trafficking mutant, preliminary HTS, modulators of trafficking downstream of Golgi apparatus project, 1536-format plate, OD 615 nm (AID 637); conditions: yeast transport mutant growth, absorbance 615 nm, 18 h; stronger effect = higher value
[9] = H69AR cells + 2 uM doxorubicin, measured here: viability with 2 uM doxorubicin, stronger effect = lower value
[10] = H69AR cells, compound alone cytotoxicity

Structure (SMILES)	viability [1] [%]	Her2 level [2]	viability [3]	viability [4]	viability [5]	differential viability (reversal) ([6]; H69AR cells + 2 uM doxorubicin)	viability [6, 9] [%]	viability [6, 10] [%]	inhibition [7]	inhibition [8]
CCOc1ccc(C2CC(c3cccc(C)c3)n3ncnc3N2)cc1 (stereo not given)	101	100% (inactive)	101% (inactive)	94% (inactive)	111% (inactive)	18% (inactive)	93.1	111	1.41% (inactive)	-3% (inactive)
COc1ccccc1OCCn1c(=O)sc2ccccc21	95	93% (inactive)	95% (inactive)	89.6% (inactive)	99.6% (inactive)	-8.55% (inactive)	108	99.6	-1.05% (inactive)	-7.94% (inactive)
O=C(Cn1c(=O)[nH]n(-c2ccccc2)c1=O)N1CCCc2ccccc21	116	96% (inactive)	116% (inactive)	82.1% (inactive)	93.7% (inactive)	8.74% (inactive)	85	93.7	-5.73% (inactive)	-4.92% (inactive)
COc1ccc(-c2cc(C(F)(F)F)n3ncc(C(=O)NCC4CCCO4)c3n2)cc1 (stereo not given)	84	116% (inactive)	84% (inactive)	78.9% (inactive)	41.7% (active)	-5.95% (inactive)	47.6	41.7	-1.54% (inactive)	-3.67% (inactive)
CCN1CCN(C(=O)c2ccc3c(=O)n(C4CCCC4)c(=S)[nH]c3c2)CC1	85.5	108% (inactive)	85.5% (inactive)	82.9% (inactive)	84.7% (inactive)	9.82% (inactive)	74.8	84.7	7.37% (inactive)	19.5% (inactive)
Cc1nc2ccccc2c2oc(C(=O)NCc3ccccn3)cc12	81	88% (inactive)	81% (inactive)	81.4% (inactive)	96.8% (inactive)	2.25% (inactive)	94.6	96.8	-1.73% (inactive)	-2.3% (inactive)
O=C1CCNc2cc3ccccc3cc21	73.5	84% (inactive)	73.5% (inactive)	61.7% (inactive)	70.5% (inactive)	0.425% (inactive)	70	70.5	-8.9% (inactive)	1.27% (inactive)
COc1ccc(CCNC(=O)c2cc(-c3cc(C)c(C)cc3O)n[nH]2)cc1OC	93.5	87.5% (inactive)	93.5% (inactive)	86.6% (inactive)	77% (inactive)	1.53% (inactive)	75.5	77	-3.82% (inactive)	-4% (inactive)
CCc1ccc2c(CN(CC)Cc3nc4ccccc4c(=O)[nH]3)cc(=O)oc2c1	86	73.5% (inactive)	86% (inactive)	75.4% (inactive)	67.9% (inactive)	36.3% (inactive)	31.7	67.9	-1.32% (inactive)	-7.27% (inactive)
CCOc1ccccc1N(CC(=O)NC1CCCC1)C(=O)CCCC(=O)Nc1ccccn1	91	93.5% (inactive)	91% (inactive)	106% (inactive)	112% (inactive)	15.3% (inactive)	96.3	112	-2.16% (inactive)	6.03% (inactive)
CCn1c(Cc2ccc(OC)cc2)nnc1SCC(=O)Nc1cccc(C(=O)OC)c1	89.5	86.5% (inactive)	89.5% (inactive)	85.8% (inactive)	103% (inactive)	7.12% (inactive)	95.7	103	-1.45% (inactive)	-2.86% (inactive)
CSc1ccc(Cn2nnc(C(=O)NCc3ccccc3)c2N)cc1	96.5	91.5% (inactive)	96.5% (inactive)	76.4% (inactive)	103% (inactive)	0.465% (inactive)	103	103	-1.87% (inactive)	0.16% (inactive)
COCc1cc(C)nc(SCC(=O)Nc2cccc(C)c2C)c1C#N	103	95.5% (inactive)	103% (inactive)	82.3% (inactive)	94.4% (inactive)	11.9% (inactive)	82.5	94.4	-3.16% (inactive)	-0.48% (inactive)
CC1=C(C(=O)OCc2ccccc2)C(c2ccc(C)o2)C2=C(CCCC2=O)N1 (stereo not given)	72	88% (inactive)	72% (inactive)	113% (inactive)	103% (inactive)	13.5% (inactive)	89.1	103	-6.89% (inactive)	6.07% (inactive)
